Data published in ChEMBL document CHEMBL5506013, “Mitochondria-Selective Dicationic Small-Molecule Ligand Targeting G-Quadruplex Structures for Human Colorectal Cancer Therapy” (J Med Chem, 2024).
Active and inactive are the calls of the source. The rule behind the calls is not given here.

Key:
[1] = test system: HCT-116; test: Antiproliferative activity against human HCT-116 cells measured after 48 hrs by MTT assay; type: functional, cell-based; conditions: HCT-116, 48 h
In short: (§1)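 Cells exposed to the ligands for 48 h. Viability was read by MTT, and the IC50 was derived from the response.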

[2] = test system: HCT-116; test: Antitumor activity against human HCT-116 cells xenografted in Balb/c nude mouse model assessed as induction of apoptosis at 5 mg/kg, iv administered every two days for 16 days by TUNEL staining based analysis; type: functional, organism-based; conditions: time 16.0 day
In short: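 Tumours came from HCT116-xenografted male Balb/c nude mice given 5 mg/kg i.v. every two days, or PBS, for 16 days. Tumour tissue sections were stained by TUNEL for apoptosis and by Ki67 immunofluorescence for proliferation, then compared with the control group.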

[3] = test system: Quadruplex DNA; test: Binding affinity to Mito 0.5-16 G4 DNA (unknown origin) assessed as change in melting temperature at 5 uM by circular dichroism spectroscopic analysis; type: nucleic-acid assay
[4] = Toxicity in BALB/c nude mouse assessed as effect on liver at 5 mg/kg, iv measured after 16 hrs post injection by H and E staining based analysis; type: organism-based; conditions: in vivo
[5] = Drug localization in human HCT-116 cells transfected with Cy5-mito 0.5-16 G4 DNA at 4 uM incubated for 1 hr by hoechst33342 staining based analysis; type: ADME, cell-based; conditions: hct-116, 1 h
In short: (§2)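 HCT116 cells transfected with Cy5-labelled DNA (excitation 635 nm) for 24 h. Ligand 4 uM added for 1 h, then Hoechst33342 1 uM for 30 min. Colocalization of ligand with Cy5 quantified by Pearson r from confocal images.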

[6] = biological target: DNA; test: Binding affinity to HP19 DNA (non-G4 DNA) (unknown origin) assessed as dissociation constant measured upto 150 secs by isothermal titration calorimetry assay; type: nucleic-acid assay
[7] = test system: HCT-116; test: Induction of ROS production in human HCT-116 cells assessed as upregulation of ROS level at upto 4 uM measured after 48 hrs in presence of MitoTEMPO by mito-sox staining based analysis; type: functional, cell-based
[8] = Toxicity in BALB/c nude mouse assessed as change in hemoglobin level at 5 mg/kg, iv administered every two days for 16 days; type: organism-based; conditions: in vivo, 384 h, time 16 day
In short: (§3)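 HCT116 xenograft-bearing male Balb/c nude mice (6/group) dosed iv at 5 mg/kg every two days or with PBS. Whole blood collected at sacrifice on day 16 for hematology parameters.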

[9] = test system: HeLa; test: Antiproliferative activity against human HeLa cells measured after 48 hrs by MTT assay; type: functional, cell-based; in short: as §1
[10] = test system: Quadruplex DNA; test: Binding affinity to mito 0.5-15 G4 DNA (unknown origin) assessed as increase in fluorescence intensity by fluorescence spectrophotometric analysis; type: nucleic-acid assay
In short: (§4)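 Oligonucleotides were pre-annealed at 95 °C for 10 min, then cooled slowly. Ligand (5 uM) was mixed with 20 uM DNA in buffer. Emission was collected over 550–800 nm, and enhancement was taken at 650 nm as F/F0.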

[11] = test system: Quadruplex DNA; test: Binding affinity to mito 29 G4 DNA (unknown origin) assessed as increase in fluorescence intensity by fluorescence spectrophotometric analysis; type: nucleic-acid assay; in short: as §4
[12] = test system: HCT-116; test: Inhibition of cell migration in human HCT-116 cells at upto 4 uM measured after 72 hrs by transwell assay relative to control; type: functional; conditions: up to 4 µM
In short: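 Transwell migration of HCT116 cells treated for 72 h at 0, 1, 2 or 4 uM, imaged at 100x and quantified; mean ± SD.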

[13] = Toxicity in BALB/c nude mouse assessed as effect on heart at 5 mg/kg, iv measured after 16 hrs post injection by H and E staining based analysis; type: organism-based; conditions: in vivo
[14] = test system: Quadruplex DNA; test: Binding affinity to Mito 81 G4 DNA (unknown origin) assessed as increase in CD signal at 5 uM at 265 nM by circular dichroism spectroscopic analysis; type: nucleic-acid assay
[15] = test system: Quadruplex DNA; test: Binding affinity to Mut 55 G4 DNA (unknown origin) assessed as increase in fluorescence intensity by fluorescence spectrophotometric analysis; type: nucleic-acid assay; in short: as §4
[16] = test system: Quadruplex DNA; test: Binding affinity to mito 55 G4 DNA (unknown origin) assessed as increase in fluorescence intensity by fluorescence spectrophotometric analysis; type: nucleic-acid assay; in short: as §4
[17] = test system: HCT-116; test: Upregulation of cleaved caspase-3 level in human HCT-116 cells at upto 4 uM measured after 72 hrs by Western blot analysis; type: functional, cell-based
In short: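 HCT116 cells treated with ligand at 0-4 uM for 72 h. Lysates immunoblotted for Lamin B1, p53, p21, p16, gamma-H2A.x, caspase-3 and cleaved caspase-3, with beta-actin as loading control.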

[18] = test system: DNA; test: Binding affinity to SS19 DNA (non-G4 DNA) (unknown origin) assessed as change in melting temperature at 5 uM by circular dichroism spectroscopic analysis; type: nucleic-acid assay
[19] = test system: HepG2; test: Antiproliferative activity against human HepG2 cells measured after 48 hrs by MTT assay; type: functional, cell-based; conditions: HepG2, 48 h; in short: as §1
[20] = Drug localization in nucleus of living human HCT-116 cells assessed as colocalization at 4 uM incubated for 1 hr by Hoechst33342 staining based analysis; type: ADME, subcellular; conditions: hct-116, 1 h
[21] = test system: DNA; test: Binding affinity to HP19 DNA (non-G4 DNA) (unknown origin) assessed as change in melting temperature at 5 uM by circular dichroism spectroscopic analysis; type: nucleic-acid assay
[22] = test system: HCT-116; test: Downregulation of ATP6 mRNA level in human HCT-116 cells at 0 to 4 uM measured after 48 hrs by qRT-PCR analysis; type: functional, cell-based; conditions: dose 0-4 µM
[23] = test system: Cell membrane; test: Induction of mitochondrial membrane potential depolarization in human HCT-116 cells assessed as […] in TMRE fluorescence incubated for 48 hrs by TMRE staining based analysis; type: cell membranes; conditions: dose <= 4.0 µM
[24] = Drug localization in human HCT-116 cells transfected with Cy5-SS19 non G4 DNA at 4 uM incubated for 1 hr by hoechst33342 staining based analysis; type: ADME, cell-based; conditions: hct-116, 1 h; in short: as §2
[25] = Toxicity in BALB/c nude mouse assessed as change in mean platelet volume at 5 mg/kg, iv administered every two days for 16 days; type: organism-based; conditions: in vivo, 384 h, time 16 day; in short: as §3
[26] = biological target: Quadruplex DNA; test: Binding affinity to mito 29 G4 DNA (unknown origin) assessed as dissociation constant measured upto 450 secs by surface plasmon resonance assay; type: nucleic-acid assay
In short: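 Surface plasmon resonance in buffer at 25 °C. Four G4-mtDNAs (Mito 78, Mito 55, Mito 29, Mito 0.5-16) and the hairpin HP19 served as substrates. Kd was derived from the sensorgrams.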

[27] = test system: HCT-116; test: Downregulation of ND2 gene expression in human HCT-116 cells at 0 to 4 uM measured after 48 hrs by q-PCR analysis; type: functional, cell-based; conditions: dose 0-4 µM
[28] = test system: HCT-116; test: Downregulation of ND5 mRNA level in human HCT-116 cells at 0 to 4 uM measured after 48 hrs by qRT-PCR analysis; type: functional, cell-based; conditions: dose 0-4 µM
[29] = test system: HCT-116; test: Antitumor activity against human HCT-116 cells assessed as increase in beta-galactosidase activity at upto 4 uM measured after 72 hrs relative to control; type: functional; conditions: up to 4 µM
In short: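 HCT116 cells were treated for 72 h across 0–4 uM. β-Galactosidase activity was then measured against untreated control. Data are given as mean ± SEM, with significance by t test.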

C(=C\c1ccc2ccccc2[n+]1CCCCCCCC[n+]1c(/C=C/c2ccc(N3CCCCC3)cc2)ccc2ccccc21)/c1ccc(N2CCCCC2)cc1.[I-].[I-]
IC50 [1]: 3.4 µM | Activity [2]: Active | ΔTm [3]: 16.5 °C | Activity [4]: Non-Toxic | Drug uptake [5]: Active | Kd [6]: > 4.7 µM | Activity [7]: inactive | Activity [8]: Non-Toxic | IC50 [9]: 23.5 µM | Activity [10]: Active | Activity [11]: Active | inhibition (INH) [12]: 40% | Activity [13]: Non-Toxic | Activity [14]: Active | Activity [15]: inactive | Activity [16]: Active | Activity [17]: Active | ΔTm [18]: 0.5 °C | IC50 [19]: > 40 µM | Drug uptake [20]: Not Active | ΔTm [21]: 0.5 °C | Activity [22]: Active | Activity [23]: Dose-Dependent Effect | Drug uptake [24]: Not Active | Activity [25]: Non-Toxic | Kd [26]: 0.11 µM | Activity [27]: Active | Activity [28]: Active | Activity [29]: 17.63%
